From ChEMBL document CHEMBL1139385, “Structural analysis of ARC-type inhibitor (ARC-1034) binding to protein kinase A catalytic subunit and rational design of bisubstrate analogue inhibitors of basophilic protein kinases” (J Med Chem, 2009) come the findings set out here.

pIC50: −log10 of the molar value. Where a SMILES comes first, the peptide text is derived from it. [ ]: non-standard residue; d: D form. The star is where a group is joined. Adenosine(5'-uronoyl) = Nc1ncnc2c1ncn2[C@@H]1O[C@H](C(=O)*)[C@@H](O)[C@H]1O; Ahx = NCCCCCC(=O)O

The term inhibition denotes the drop in the measured response relative to a control, in per cent. In general, pIC50 refers to −log10 of the IC50, conventionally taken in molar units. Low values mean a high IC50, high ones a low IC50.

Assay [1] has as its target Protein kinase C alpha type (Homo sapiens) (UniProt P17252). As to the kind of experiment: Inhibition of PKCalpha at 100 nM relative to control. In a few lines: (§1)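 Activity is expressed as percent inhibition versus control incubations lacking inhibitor. Values are means of duplicate determinations.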
Assay [2] has as its target cAMP-dependent protein kinase catalytic subunit PRKX (Homo sapiens) (UniProt P51817). The following applies: 100 nM.
Assay [3] concerns the target T1, RAC-gamma serine/threonine-protein kinase (Homo sapiens, UniProt Q9Y243). The following applies: 100 nM.
Assay [4] has as its target Serine/threonine-protein kinase PAK 6 (Homo sapiens) (UniProt Q9NQU5). The assay is described as follows: Inhibition of PAK6 at 100 nM relative to control. A digest of the protocol: as §1
For assay [5], the target named is Serine/threonine-protein kinase D2 (Homo sapiens) (UniProt Q9BZL6). As to the kind of experiment: Inhibition of PKD2 at 100 nM relative to control. In a few lines:
as §1

Assay [6] has as its target T1, RAC-gamma serine/threonine-protein kinase. As to the kind of experiment: Inhibition of PKBgamma using 100 uM ATP and 30 uM TAMRA-kemptide substrate by fluorometric TLC assay.
The target of assay [7] is Ribosomal protein S6 kinase alpha-1 (Homo sapiens) (UniProt Q15418). As to the kind of experiment: Inhibition of RSK1 at 100 nM relative to control. A digest of the protocol: as §1
Assay [8] deals with Serine/threonine-protein kinase pim-1 (Homo sapiens) (UniProt P11309). As to the kind of experiment: Inhibition of PIM1 at 100 nM relative to control. In a few lines: as §1
Serine/threonine-protein kinase pim-1 (Homo sapiens), sequence (P11309 whole entry, looked up): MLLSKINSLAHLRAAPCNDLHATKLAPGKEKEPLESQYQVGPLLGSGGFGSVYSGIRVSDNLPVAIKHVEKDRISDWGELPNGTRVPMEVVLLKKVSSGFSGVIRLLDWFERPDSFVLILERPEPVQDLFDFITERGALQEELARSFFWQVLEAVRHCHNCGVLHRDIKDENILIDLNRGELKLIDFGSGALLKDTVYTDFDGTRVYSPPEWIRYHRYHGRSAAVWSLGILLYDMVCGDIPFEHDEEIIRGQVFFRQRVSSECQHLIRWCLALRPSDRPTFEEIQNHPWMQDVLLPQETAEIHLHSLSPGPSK
The target in assay [9] is Maternal embryonic leucine zipper kinase (Homo sapiens) (UniProt Q14680). As to the kind of experiment: Inhibition of MELK at 100 nM relative to control. A digest of the protocol: as §1
Maternal embryonic leucine zipper kinase (Homo sapiens), sequence (Q14680 whole entry, looked up): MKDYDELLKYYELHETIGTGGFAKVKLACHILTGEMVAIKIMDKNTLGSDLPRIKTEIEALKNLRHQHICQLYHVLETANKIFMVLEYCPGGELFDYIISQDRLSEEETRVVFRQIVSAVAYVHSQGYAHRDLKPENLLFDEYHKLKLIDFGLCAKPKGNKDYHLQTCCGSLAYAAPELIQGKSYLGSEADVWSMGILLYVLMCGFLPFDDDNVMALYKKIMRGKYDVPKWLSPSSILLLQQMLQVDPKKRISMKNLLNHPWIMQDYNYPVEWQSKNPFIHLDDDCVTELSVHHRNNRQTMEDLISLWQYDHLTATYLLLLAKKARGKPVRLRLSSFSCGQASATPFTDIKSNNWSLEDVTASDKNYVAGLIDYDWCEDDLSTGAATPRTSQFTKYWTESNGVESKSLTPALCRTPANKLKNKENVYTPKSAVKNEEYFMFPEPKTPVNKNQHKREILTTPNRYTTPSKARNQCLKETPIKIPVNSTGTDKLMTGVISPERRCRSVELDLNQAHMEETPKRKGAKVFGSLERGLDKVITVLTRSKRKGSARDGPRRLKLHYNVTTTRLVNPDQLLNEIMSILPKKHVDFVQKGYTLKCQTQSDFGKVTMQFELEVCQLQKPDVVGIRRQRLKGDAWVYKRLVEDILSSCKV
Assay [10] concerns the target Serine/threonine-protein kinase pim-2 (Homo sapiens) (UniProt Q9P1W9). As to the kind of experiment: Inhibition of PIM2 at 100 nM relative to control. A digest of the protocol:
as §1

Assay [11] addresses cAMP-dependent protein kinase catalytic subunit alpha (Homo sapiens, UniProt P17612). The following applies: 100 nM.
In assay [12] the target is Ribosomal protein S6 kinase beta-1 (Homo sapiens) (UniProt P23443). As to the kind of experiment: Inhibition of p70S6K at 100 nM relative to control. A digest of the protocol:
as §1

T1 sequence (Q9Y243 whole entry): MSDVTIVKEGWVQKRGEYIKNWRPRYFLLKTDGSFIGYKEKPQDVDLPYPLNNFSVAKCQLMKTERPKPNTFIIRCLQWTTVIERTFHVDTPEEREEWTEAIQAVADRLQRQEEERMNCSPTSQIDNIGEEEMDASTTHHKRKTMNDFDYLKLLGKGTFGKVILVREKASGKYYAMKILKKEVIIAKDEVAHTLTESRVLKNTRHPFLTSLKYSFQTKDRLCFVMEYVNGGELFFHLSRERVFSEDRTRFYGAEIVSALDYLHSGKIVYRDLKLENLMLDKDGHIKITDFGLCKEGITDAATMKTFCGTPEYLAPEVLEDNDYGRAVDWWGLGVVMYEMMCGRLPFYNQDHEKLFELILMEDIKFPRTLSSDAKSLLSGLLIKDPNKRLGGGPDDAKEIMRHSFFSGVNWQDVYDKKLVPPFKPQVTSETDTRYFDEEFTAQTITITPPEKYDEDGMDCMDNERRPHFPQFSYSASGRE
Serine/threonine-protein kinase PAK 6 (Homo sapiens), sequence (Q9NQU5 whole entry, looked up): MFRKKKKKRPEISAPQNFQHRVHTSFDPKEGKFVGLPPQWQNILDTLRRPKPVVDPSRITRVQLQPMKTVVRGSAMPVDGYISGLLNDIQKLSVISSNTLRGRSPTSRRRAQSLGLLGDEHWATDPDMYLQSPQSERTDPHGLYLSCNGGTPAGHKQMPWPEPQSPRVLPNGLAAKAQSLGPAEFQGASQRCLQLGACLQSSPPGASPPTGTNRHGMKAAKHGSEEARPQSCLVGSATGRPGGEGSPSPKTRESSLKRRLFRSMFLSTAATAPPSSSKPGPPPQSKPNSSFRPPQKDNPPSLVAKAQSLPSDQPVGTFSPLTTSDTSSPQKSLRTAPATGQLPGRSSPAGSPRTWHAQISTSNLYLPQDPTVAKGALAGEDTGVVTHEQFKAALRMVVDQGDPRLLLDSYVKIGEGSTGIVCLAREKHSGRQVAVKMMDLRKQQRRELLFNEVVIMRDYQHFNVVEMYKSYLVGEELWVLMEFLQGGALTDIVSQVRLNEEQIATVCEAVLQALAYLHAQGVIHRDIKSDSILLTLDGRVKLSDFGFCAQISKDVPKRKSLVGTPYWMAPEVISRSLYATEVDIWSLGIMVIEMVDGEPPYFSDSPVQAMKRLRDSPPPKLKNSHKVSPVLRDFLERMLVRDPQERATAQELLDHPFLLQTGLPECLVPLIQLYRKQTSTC
Serine/threonine-protein kinase D2 (Homo sapiens), sequence (Q9BZL6 whole entry): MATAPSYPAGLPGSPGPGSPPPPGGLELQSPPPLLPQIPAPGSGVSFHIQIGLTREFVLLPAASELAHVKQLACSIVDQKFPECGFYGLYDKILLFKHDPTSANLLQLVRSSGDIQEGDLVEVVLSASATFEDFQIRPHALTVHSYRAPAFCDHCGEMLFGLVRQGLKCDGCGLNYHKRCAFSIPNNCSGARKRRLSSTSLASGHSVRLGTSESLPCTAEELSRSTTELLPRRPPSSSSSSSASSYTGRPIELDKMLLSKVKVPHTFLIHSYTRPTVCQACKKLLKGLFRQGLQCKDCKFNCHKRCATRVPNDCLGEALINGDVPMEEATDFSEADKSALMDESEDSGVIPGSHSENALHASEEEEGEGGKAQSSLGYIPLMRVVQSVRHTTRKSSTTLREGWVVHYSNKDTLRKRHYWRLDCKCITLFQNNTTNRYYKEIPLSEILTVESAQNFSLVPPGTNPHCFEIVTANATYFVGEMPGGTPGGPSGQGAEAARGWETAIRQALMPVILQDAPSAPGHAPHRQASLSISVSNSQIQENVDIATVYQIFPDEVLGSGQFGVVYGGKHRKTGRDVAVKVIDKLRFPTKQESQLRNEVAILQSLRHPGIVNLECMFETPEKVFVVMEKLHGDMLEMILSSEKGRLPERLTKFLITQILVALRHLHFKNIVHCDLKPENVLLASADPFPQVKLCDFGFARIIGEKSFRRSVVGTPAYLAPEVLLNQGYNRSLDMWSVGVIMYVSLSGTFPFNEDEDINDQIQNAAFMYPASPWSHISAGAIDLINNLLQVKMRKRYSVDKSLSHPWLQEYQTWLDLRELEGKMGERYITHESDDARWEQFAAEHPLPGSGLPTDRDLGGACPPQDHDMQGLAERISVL
cAMP-dependent protein kinase catalytic subunit PRKX (Homo sapiens), sequence (P51817 whole entry): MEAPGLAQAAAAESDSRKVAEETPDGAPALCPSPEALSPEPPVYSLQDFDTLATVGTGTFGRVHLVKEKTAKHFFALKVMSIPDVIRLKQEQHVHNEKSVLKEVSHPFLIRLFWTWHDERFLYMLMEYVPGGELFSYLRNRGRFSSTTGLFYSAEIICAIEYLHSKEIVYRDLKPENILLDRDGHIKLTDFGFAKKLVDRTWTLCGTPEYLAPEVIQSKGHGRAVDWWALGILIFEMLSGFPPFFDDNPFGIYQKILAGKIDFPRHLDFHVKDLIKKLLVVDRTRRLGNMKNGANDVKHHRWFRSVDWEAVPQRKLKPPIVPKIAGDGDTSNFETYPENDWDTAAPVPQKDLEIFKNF
Ribosomal protein S6 kinase beta-1 (Homo sapiens), sequence (P23443 whole entry, looked up): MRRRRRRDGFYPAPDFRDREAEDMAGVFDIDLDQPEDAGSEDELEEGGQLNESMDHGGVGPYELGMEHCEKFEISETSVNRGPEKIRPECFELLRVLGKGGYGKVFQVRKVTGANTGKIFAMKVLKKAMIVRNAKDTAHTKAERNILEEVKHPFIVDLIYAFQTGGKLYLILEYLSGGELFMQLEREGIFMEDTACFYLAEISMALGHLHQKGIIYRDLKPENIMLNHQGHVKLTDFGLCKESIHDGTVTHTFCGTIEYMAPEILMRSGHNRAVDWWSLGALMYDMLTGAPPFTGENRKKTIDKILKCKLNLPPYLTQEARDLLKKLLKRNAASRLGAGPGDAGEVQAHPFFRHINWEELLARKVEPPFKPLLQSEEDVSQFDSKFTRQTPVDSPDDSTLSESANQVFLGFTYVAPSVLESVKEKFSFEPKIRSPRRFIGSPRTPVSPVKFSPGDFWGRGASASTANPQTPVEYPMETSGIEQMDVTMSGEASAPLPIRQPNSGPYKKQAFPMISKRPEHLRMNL
Serine/threonine-protein kinase pim-2 (Homo sapiens), sequence (Q9P1W9 whole entry, looked up): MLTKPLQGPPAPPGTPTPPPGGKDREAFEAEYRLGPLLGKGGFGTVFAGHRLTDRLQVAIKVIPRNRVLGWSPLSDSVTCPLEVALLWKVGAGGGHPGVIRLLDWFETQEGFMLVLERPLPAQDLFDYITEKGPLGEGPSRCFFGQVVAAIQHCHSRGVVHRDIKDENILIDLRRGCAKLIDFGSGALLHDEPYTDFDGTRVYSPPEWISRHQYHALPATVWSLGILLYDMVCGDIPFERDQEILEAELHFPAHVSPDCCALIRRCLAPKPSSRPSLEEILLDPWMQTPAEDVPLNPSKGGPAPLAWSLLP

For `N=C(N)NCCC[C@@H](NC(=O)[C@@H](CCCNC(=N)N)NC(=O)[C@@H](CCCNC(=N)N)NC(=O)[C@@H](CCCNC(=N)N)NC(=O)[C@@H](CCCNC(=N)N)NC(=O)[C@@H](CCCNC(=N)N)NC(=O)CCCCCNC(=O)[C@@H](CCCCN)NC(=O)CCCCCNC(=O)[C@H]1O[C@@H](n2cnc3c(N)ncnc32)[C@H](O)[C@@H]1O)C(N)=O` ({Adenosine(5'-uronoyl)-Ahx}-[dK][Ahx][dR][dR][dR][dR][dR][dR]-NH2), the inhibition stood at 94% in assay [1]; 104% in assay [2]; 87% in assay [3]; 81% in assay [4]; 37% in [5]; 98% in assay [7]. In addition, the inhibition in assay [8] worked out at 96%; in assay [9], 84%; in [10] it was 79%; in assay [11], 104%; in assay [12] it was 96%. The molecule also showed a negative-log IC50 (pIC50) in assay [6] of 7.84.
